Test results taken from ChEMBL document CHEMBL1128398, “Structure-activity relationship of alpha-galactosylceramides against B16-bearing mice” (1995).

Legend:
[1] = species on record: Homo sapiens; assay: Lymphocyte Proliferation Stimulatory effect on human umbilical cord blood at 100 ng/mL and measured for [3H]TdR (tritium-thymidine) uptake (percent of control); type: functional
Outline: (§1)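 Mononuclear cells were isolated from human peripheral blood or umbilical cord blood and plated at 1 × 10^5 cells/well in RPMI 1640 with 10% autologous plasma, with compound. After 4 days of incubation, a 6 h [3H]TdR pulse was given and uptake was counted by scintillation. Run in triplicate.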

[2] = species on record: Homo sapiens; assay: Lymphocyte Proliferation Stimulatory effect on human umbilical cord blood at 1 ng/mL and measured for [3H]TdR (tritium-thymidine) uptake (percent of control); type: functional; outline: as §1
[3] = species on record: Homo sapiens; assay: Lymphocyte Proliferation Stimulatory effect on human umbilical cord blood at 10 ng/mL and measured for [3H]TdR (tritium-thymidine) uptake (percent of control); type: functional; outline: as §1
[4] = species on record: Homo sapiens; assay: Lymphocyte Proliferation Stimulatory effect on human peripheral blood at 1 ng/mL and measured for [3H]TdR (tritium-thymidine) uptake (percent of control); type: functional; outline: as §1
[5] = species on record: Homo sapiens; assay: Lymphocyte Proliferation Stimulatory effect on human peripheral blood at 10 ng/mL and measured for [3H]TdR (tritium-thymidine) uptake (percent of control); type: functional; outline: as §1
[6] = species on record: Homo sapiens; assay: Lymphocyte Proliferation Stimulatory effect on human peripheral blood at 100 ng/mL and measured for [3H]TdR (tritium-thymidine) uptake (percent of control); type: functional; outline: as §1
[7] = system: B16; assay: Tumor Growth Inhibitory effect (TGIR) on mice subcutaneously inoculated with B16 cells (chemotherapeutic agent, mitomycin C (MMC)); type: functional, Mus musculus; parameters: concentration or dose not given beside the values
Outline: (§2)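 Groups of six female BDF1 mice received B16 melanoma (1 × 10^6 cells/mouse) s.c. on day 0. AGL analogues were given i.v. at 100 μg/kg on days 1, 5 and 9, and MMC at 5 mg/kg i.p. on day 1; controls were untreated. Tumor volume (length × width × height/2, by callipers) was read on days 8, 12, 16 and 20. TGIR = [1 − mean test volume/mean control volume] × 100, and the maximum value is reported.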

[8] = system: B16; assay: Tumor Growth Inhibitory effect (TGIR) on mice subcutaneously inoculated with B16 cells (compound alone (single)); type: functional, Mus musculus; parameters: concentration or dose not given beside the values; outline: as §2
[9] = system: B16; assay: Tumor Growth Inhibitory effect (TGIR) on mice subcutaneously inoculated with B16 cells (compound plus MMC); type: functional, Mus musculus; parameters: concentration or dose not given beside the values; outline: as §2
[10] = species on record: Mus musculus; assay: Lymphocyte Proliferation Stimulatory effect on Allogenic MLR at 10 ng/mL and measured for [3H]TdR (tritium-thymidine) uptake (percent of control); type: functional
Outline: (§3)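 Responders were BALB/c spleen cells and stimulators were C57BL/6 spleen cells pretreated with MMC (50 μg/mL, 30 min). Both were plated at 1 × 10^5 cells in 10% FCS RPMI 1640, with compounds added at plating. Culture was at 37 °C in 5% CO2 for 2–3 days, then a 6 h [3H]TdR pulse with scintillation counting. Run in triplicate.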

[11] = species on record: Mus musculus; assay: Lymphocyte Proliferation Stimulatory effect on Allogenic MLR at 100 ng/mL and measured for [3H]-TdR (tritium-thymidine) uptake (percent of control); type: functional; outline: as §3
[12] = species on record: Mus musculus; assay: Lymphocyte Proliferation Stimulatory effect on Allogenic MLR at 0.1 ng/mL and measured for [3H]TdR (tritium-thymidine) uptake (percent of control); type: functional; outline: as §3
[13] = species on record: Mus musculus; assay: Lymphocyte Proliferation Stimulatory effect on Allogenic MLR at 1 ng/tritium-thymidine) uptake (percent of control); type: functional; outline: as §3
[14] = species on record: Mus musculus; assay: Lymphocyte Proliferation Stimulatory effect was tested on mouse spleen cells and evaluated for at 6 h [3H]TdR (tritium-thymidine) pulse and uptake into cells at 1 ng/mL; type: functional
Outline: (§4)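 BALB/c spleen cells (2 × 10^5 cells/well, no stimulator cells) were cultured in 10% FCS RPMI 1640 with compound at 37 °C in 5% CO2 for 2–3 days. A 6 h [3H]TdR pulse followed, and uptake was counted by liquid scintillation. Run in triplicate.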

[15] = species on record: Mus musculus; assay: Lymphocyte Proliferation Stimulatory effect on allogenic MLR at a concentration of 100n g/mL; type: functional; outline: as §3
[16] = species on record: Mus musculus; assay: Lymphocyte Proliferation Stimulatory effect on allogenic MLR at a concentration of 10 ng/mL; type: functional; outline: as §3
[17] = species on record: Mus musculus; assay: Lymphocyte Proliferation Stimulatory effect on allogenic MLR at a concentration of 1 ng/mL; type: functional; outline: as §3
[18] = species on record: Mus musculus; assay: Lymphocyte Proliferation Stimulatory effect on mouse spleen cell at a concentration of 100n g/mL; type: functional; outline: as §4
[19] = species on record: Mus musculus; assay: Lymphocyte Proliferation Stimulatory effect on mouse spleen cell at a concentration of 10 ng/mL; type: functional; outline: as §4
[20] = species on record: Mus musculus; assay: Lymphocyte Proliferation Stimulatory effect on mouse spleen cell at a concentration of 1 ng/mL; type: functional; outline: as §4
[21] = species on record: Mus musculus; assay: Lymphocyte Proliferation Stimulatory effect was tested on mouse spleen cells and evaluated for at 6 h [3H]TdR (tritium-thymidine) pulse and uptake into cells at 10 ng/mL; type: functional; outline: as §4
[22] = species on record: Mus musculus; assay: Lymphocyte Proliferation Stimulatory effect was tested on mouse spleen cells and evaluated for at 6 h [3H]TdR (tritium-thymidine) pulse and uptake into cells at 100 ng/mL; type: functional; outline: as §4
[23] = system: Mus musculus; assay: Compound is administered at days 6, 10, and 14.Tumor volume of each mouse is measured on days 8, 12, 16 and 20(chemotherapeutic agent, mitomycin C (MMC)); type: functional
[24] = system: Mus musculus; assay: Compound is administered at days 6, 10, and 14.Tumor volume of each mouse is measured on days 8, 12, 16 and 20(compound alone (single)); type: functional
[25] = system: Mus musculus; assay: Compound is administered at days 6, 10, and 14.Tumor volume of each mouse is measured on days 8, 12, 16 and 20(compound plus MMC); type: functional
[26] = species on record: Mus musculus; assay: Lymphocyte Proliferation Stimulatory effect on Allogenic MLR at 1 ng/mL and measured for [3H]TdR (tritium-thymidine) uptake (percent of control); type: functional; outline: as §3

CCCCCCCCCCCCCCCCCCCCCCCCCC(=O)N[C@@H](CO[C@H]1O[C@H](CO)[C@H](O)[C@H](O)[C@H]1O)[C@H](O)[C@H](O)CCCCCCCCCCCCCC [RGI-7000]
Control [1]: 581%
Control [2]: 398%
Control [3]: 663%
Control [4]: 356%
Control [5]: 389%
Control [6]: 590%
Tumor growth inhibition ratio (max TGIR) [7]: 67.6%
Control [8]: 53.8%
Control [9]: 86.7%
Control [10]: 251%
Control [11]: 283%
Control [12]: 125%
Control [13]: 200%

CCCCCCCCCCCCCCCCCCCCCC[C@@H](O)C(=O)N[C@@H](CO[C@H]1O[C@@H](CO)[C@H](O)[C@H](O)[C@@H]1O)[C@H](O)[C@H](O)CCCCCCCCCCCC(C)C (stereo in doubt; form 1)
Tumor growth inhibition ratio (max TGIR) [7]: 61.5%
Control [8]: 86.8%
Control [9]: 94.6%
Control [14]: 282%
[3H] TdR uptake [15]: 31219 c.p.m.
[3H] TdR uptake [16]: 38668 c.p.m.
[3H] TdR uptake [17]: 29143 c.p.m.
[3H] TdR uptake [18]: 23968 c.p.m.
[3H] TdR uptake [19]: 20746 c.p.m.
[3H] TdR uptake [20]: 7935 c.p.m.
Control [21]: 524%
Control [22]: 879%

CCCCCCCCCCCCCCCCCCCCCCCC[C@@H](O)C(=O)N[C@@H](CO[C@H]1O[C@@H](CO)[C@H](O)[C@H](O)[C@@H]1O)[C@H](O)CCCCCCCCCCCCCCC
Control [1]: 362%
Control [2]: 210%
Control [3]: 238%

CCCCCCCCCCCCCCCCCCCCCCCC[C@@H](O)C(=O)N[C@@H](CO[C@H]1O[C@@H](CO)[C@H](O)[C@H](O)[C@@H]1O)[C@H](O)[C@H](O)CCCCCCCCCCCCCC
Control [1]: 586%
Control [2]: 382%
Control [3]: 582%
Control [4]: 332%
Control [5]: 352%
Control [6]: 470%
Control [23]: 67.6%
Control [24]: 69.8%
Control [25]: 85%
Tumor growth inhibition ratio (max TGIR) [7]: 87.3%
Control [8]: 92.8%
Control [9]: 97.7%
Control [14]: 203%
Control [10]: 250%
Control [11]: 280%
Control [21]: 437%
Control [22]: 620%
Control [12]: 118%
Control [26]: 180%

CCCCCCCCCCCCCCCCCCCCCC[C@@H](O)C(=O)N[C@@H](CO[C@H]1O[C@@H](CO)[C@H](O)[C@H](O)[C@@H]1O)[C@H](O)[C@H](O)CCCCCCCCCCCC(C)C (stereo in doubt; form 2)
[3H] TdR uptake [15]: 32240 c.p.m.
[3H] TdR uptake [16]: 36713 c.p.m.
[3H] TdR uptake [17]: 36022 c.p.m.
[3H] TdR uptake [18]: 24264 c.p.m.
[3H] TdR uptake [19]: 19985 c.p.m.
[3H] TdR uptake [20]: 8230 c.p.m.

CCCCCCCCCCCCCCCCCCCCCCCC[C@@H](O)C(=O)N[C@@H](CO[C@H]1O[C@@H](CO)[C@H](O)[C@H](O)[C@@H]1O)[C@H](O)[C@H](O)CCCCCCCCCCCCCCC
Tumor growth inhibition ratio (max TGIR) [7]: 87.3%
Control [8]: 72.3%
Control [9]: 97.1%
Control [14]: 221%
Control [21]: 488%
Control [22]: 673%

CCCCCCCCCCCCCCCCCCCCCC[C@@H](O)C(=O)N[C@@H](CO[C@H]1O[C@@H](CO)[C@H](O)[C@H](O)[C@@H]1O)[C@H](O)[C@H](O)CCCCCCCCCCCCC
Tumor growth inhibition ratio (max TGIR) [7]: 61.5%
Control [8]: 82.4%
Control [9]: 90.6%
Control [14]: 520%
Control [21]: 1491%
Control [22]: 1202%

CCCCCCCCCCCCCCCCCCCCCC[C@@H](O)C(=O)N[C@@H](CO[C@H]1O[C@@H](CO)[C@H](O)[C@H](O)[C@@H]1O)[C@H](O)[C@H](O)CCCCCCCCCCC
Tumor growth inhibition ratio (max TGIR) [7]: 46.5%
Control [8]: 94.1%
Control [9]: 77.4%
Control [14]: 330%
Control [21]: 676%
Control [22]: 838%

CCCCCCCCCCCCCCCCCCCCCC[C@@H](O)C(=O)N[C@@H](CO[C@H]1O[C@@H](CO)[C@H](O)[C@H](O)[C@@H]1O)[C@H](O)[C@H](O)CCCCCCC
Tumor growth inhibition ratio (max TGIR) [7]: 46.5%
Control [8]: 46.2%
Control [9]: 85.1%
Control [14]: 196%
Control [21]: 541%
Control [22]: 936%

CCCCCCCCCCCCCCCCCCCCCC(=O)N[C@@H](CO[C@H]1O[C@@H](CO)[C@H](O)[C@H](O)[C@@H]1O)[C@H](O)CCCCCCCCCCCCCCC
Tumor growth inhibition ratio (max TGIR) [7]: 39.4%
Control [8]: 56.9%
Control [9]: 85%
Control [14]: 378%
Control [21]: 992%
Control [22]: 875%
